Results taken from ChEMBL document CHEMBL5154657, “Design, synthesis and biological evaluation of 1,5-disubstituted α-amino tetrazole derivatives as non-covalent inflammasome-caspase-1 complex inhibitors with potential application against immune and inflammatory disorders” (Eur J Med Chem, 2022).

How the values were obtained:
Caspase-1 (Homo sapiens) = biological target: T1, Caspase-1 (Homo sapiens) (UniProt P29466); assay: Inhibition of caspase 1 (unknown origin) assessed as enzyme residual activity using YVAD-AFC as substrate at 100 uM by fluorescence analysis
T1 sequence (whole entry): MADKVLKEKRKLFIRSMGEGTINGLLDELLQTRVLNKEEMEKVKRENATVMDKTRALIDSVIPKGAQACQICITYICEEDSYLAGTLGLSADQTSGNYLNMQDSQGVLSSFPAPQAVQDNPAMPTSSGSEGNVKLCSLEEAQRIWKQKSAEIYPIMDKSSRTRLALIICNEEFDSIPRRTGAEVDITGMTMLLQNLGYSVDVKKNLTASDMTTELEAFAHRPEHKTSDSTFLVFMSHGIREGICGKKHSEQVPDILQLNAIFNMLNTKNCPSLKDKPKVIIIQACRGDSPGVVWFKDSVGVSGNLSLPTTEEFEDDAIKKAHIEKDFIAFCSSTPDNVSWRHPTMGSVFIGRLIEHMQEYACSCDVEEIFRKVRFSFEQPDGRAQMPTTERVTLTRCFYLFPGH
Outline: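 Caspase-1 cleavage of an AFC-labelled peptide substrate is monitored over time by fluorescence (Ex/Em 400/505 nm). Residual enzyme activity is expressed as % with 100 μM compound, relative to an untreated control.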

[1] = Inhibition of LPS-induced IL-1beta secretion in human U-937 cells preincubated for 4 hrs with LPS followed by compound treatment for overnight by ELISA; format: functional, cell-based
Outline: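 U937 cells in RPMI 1640 with 10% FBS, differentiated with […] for 24h. Primed with LPS (1 μg/ml) for 4h, then compound added at graded concentrations, 10 μM down to 1 nM, overnight. Supernatants stored at −80 °C, and human IL-1β measured by sandwich ELISA. IC50 from regression of % inhibition against log concentration.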

Caspase-1 = biological target: T2, Caspase-1 (Homo sapiens, UniProt P29466); assay: Inhibition of caspase 1 (unknown origin) using YVAD-AFC as substrate by fluorescence analysis
T2 sequence (P29466 whole entry): T1 sequence (whole entry)
Outline: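 Caspase-1 activity is followed as a time course of fluorescence from cleavage of an AFC-labelled peptide substrate (Ex/Em 400/505 nm). Compounds are tested as a 10-dose series with 3-fold serial dilution starting at 100 μM or 10 μM. IC50 is the concentration halving enzyme activity. Curves are fitted only when activity at the top concentration is below 60%.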

[2] = Cytotoxicity against human U-937 cells assessed as reduction in cell viability at 100 uM after 48 hrs by MTT assay; format: toxicity, cell-based; conditions: read-out: INH
Outline: (§1)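 Human histiocytic lymphoma U937 cells are grown in RPMI 1640 with 10% FBS, penicillin and streptomycin at 37 °C under 5% CO₂. They are seeded at 10000 cells/well and exposed to compound from 1 nM to 100 μM for 48 h, with matched DMSO-only solvent controls. MTT (0.1 mg) is added for 4 h at 37 °C, cells are lysed, and A595 is read. Viability is given as % of control, as the mean of three independent experiments.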

U-937 = assay: Cytotoxicity against human U-937 cells assessed as reduction in cell viability at 10 to 100 nM after 48 hrs by MTT assay; format: toxicity, cell-based; conditions: u-937, 48 h, 0.1 µM, dose 10-100 nM; outline: as §1
[3] = Inhibition of LPS-induced IL-1beta secretion in human U-937 cells measured after 24 hrs by ELISA; format: functional, cell-based; conditions: U-937, 24 h
Outline: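 U937 human histiocytic lymphoma cells, grown in RPMI 1640 with 10% FBS, differentiated into macrophages with […] for 24h. Compound given at graded concentrations, 10 μM down to 1 nM, together with LPS (1 μg/ml) for 24h. Supernatants frozen at −80 °C, then IL-1β measured by sandwich ELISA. IC50 taken from regression of % inhibition against log concentration.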

Row | Activity (Caspase-1 (Homo sapiens)) | IC50 (Caspase-1) | Structure (SMILES) | further results
1 | 9.71% | – | CC(C)(C)C[C@@H](NCC(O)CC(=O)O)c1nnnn1CCCC(=O)N1CCc2ccccc2C1 (stereo partly specified) | –
2 | 2.47% | 12.1 µM | CC(C)CC(c1nnnn1CCCC(=O)N1CCc2ccccc2C1)N(Cc1ccccc1)CC(O)CC(=O)[O-].[Na+] (stereo unspecified) | IC50 [1]: 0.85 µM; cytotoxicity at 48 h, 100 µM [2]: 50%; Activity (U-937): Non-Toxic; IC50 [3]: 0.35 µM
3 | 77.1% | – | O=C(O)CC(O)CNC(c1nnnn1CCCC(=O)NCc1ccccc1)C1CC1 (stereo unspecified) | –
4 | 2.91% | 10.3 µM | CC(C)(C)CC(c1nnnn1CCCC(=O)N1CCc2ccccc2C1)N(Cc1ccccc1)CC(O)CC(=O)O (stereo unspecified) | –
5 | 80.6% | – | COc1cc2c(cc1OC)CN(C(=O)CCCn1nnnc1C(NCC(O)CC(=O)O)C1CC1)CC2 (stereo unspecified) | –
6 | 48.6% | – | O=C(O)CC(O)CN[C@@H](c1ccccc1)c1nnnn1CCCC(=O)N1CCc2ccccc2C1 (stereo partly specified) | –
7 | 62.4% | – | O=C(O)C[C@H](O)CN[C@@H](c1ccccc1)c1nnnn1CCCC(=O)NCc1ccccc1 | –
8 | 69.8% | – | O=C(O)C[C@H](O)CN[C@H](c1cccs1)c1nnnn1CCCC(=O)NCc1ccccc1 | –

The remaining lines, values behind:

Row | Structure (SMILES) | Activity (Caspase-1 (Homo sapiens)) | IC50 (Caspase-1) | further results
9 | CC(C)(C)C(NCC(O)CC(=O)O)c1nnnn1CCCC(=O)N1CCc2ccccc2C1 (stereo unspecified) | 61.9% | – | –
10 | CC(C)C(NCC(O)CC(=O)O)c1nnnn1CCCC(=O)N1CCc2ccccc2C1 (stereo unspecified) | 77.8% | – | –
11 | CC(C)(C)CC(NCC(O)CC(=O)O)c1nnnn1CCCC(=O)NCc1ccccc1 (stereo unspecified) | 59.9% | – | –
12 | O=C(O)CC(O)CN[C@H](c1cccs1)c1nnnn1CCCC(=O)N1CCc2ccccc2C1 (stereo partly specified) | 37.2% | – | –
13 | CC(C)(C)CC(c1nnnn1CCCC(=O)N1CCc2ccccc2C1)N(Cc1ccc(F)cc1)CC(O)CC(=O)O (stereo unspecified) | 3.9% | 12.7 µM | –
14 | O=C(O)CC(O)CN[C@@H](c1cccs1)c1nnnn1CCCC(=O)NCc1ccccc1 (stereo partly specified) | 49.6% | – | –
15 | CC(C)(C)CC(NCC(O)CC(=O)[O-])c1nnnn1CCCC(=O)N1CCc2ccccc2C1.[Na+] (stereo unspecified) | 8.12% | 15.1 µM | cytotoxicity at 48 h, 100 µM [2]: 50%; Activity (U-937): Non-Toxic; IC50 [3]: 50.1 µM
16 | CC(C)(C)C[C@H](c1nnnn1CCCC(=O)N1CCc2ccccc2C1)N(Cc1ccccc1)CC(O)CC(=O)O (stereo partly specified) | 4.45% | – | –
17 | O=C(O)CC(O)CN[C@H](c1ccccc1)c1nnnn1CCCC(=O)N1CCc2ccccc2C1 (stereo partly specified) | 40.5% | – | –
18 | COc1cc2c(cc1OC)CN(C(=O)CCCn1nnnc1C(CC(C)(C)C)NCC(O)CC(=O)O)CC2 (stereo unspecified) | 9.49% | 14.6 µM | –
19 | COc1cc2c(cc1OC)CN(C(=O)CCCn1nnnc1C(NCC(O)CC(=O)O)C(C)(C)C)CC2 (stereo unspecified) | 96.7% | – | –
20 | O=C(O)CC(O)CNC(c1ccccc1)c1nnnn1CCCC(=O)N1CCc2ccccc2C1 (stereo unspecified) | 48% | 94.1 µM | –
21 | CC(C)CC(c1nnnn1CCCC(=O)N1CCc2ccccc2C1)N(Cc1ccc(F)cc1)CC(O)CC(=O)O (stereo unspecified) | 2.06% | 20.7 µM | –
22 | O=C(O)C[C@@H](O)CN[C@H](c1ccccc1)c1nnnn1CCCC(=O)NCc1ccccc1 | 63.3% | – | –
23 | CC(C)CC(NCC(O)CC(=O)O)c1nnnn1CCCC(=O)N1CCc2ccccc2C1 (stereo unspecified) | 43.7% | 79.4 µM | –
24 | O=C(O)CC(O)CNC(c1nnnn1CCCC(=O)N1CCc2ccccc2C1)C1CC1 (stereo unspecified) | 90% | – | –
25 | O=C(O)CC(O)CNC(c1cccs1)c1nnnn1CCCC(=O)N1CCc2ccccc2C1 (stereo unspecified) | 77.2% | – | –
26 | O=C(O)CC(O)CN[C@@H](c1cccs1)c1nnnn1CCCC(=O)N1CCc2ccccc2C1 (stereo partly specified) | 29% | – | –
